Screens: PubChem, Broad Institute
Shn3 inh set2 – inhibitors of Schnurri-3 3'UTR reporter in osteoblasts; Clone20 osteoblast Shn3 3'UTR firefly luciferase, 24 h; inhibition, % at 12.5 µM; 360,000 compounds, 0.52% hits;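 active means mean inhibition of at least 75% with every replicate also reaching 75%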
aSyn 5UTR inh – MLPCN primary screen, SNCA 5' untranslated region. alpha-synuclein 5'UTR reporter, inhibitor activity. inhibition, % (tested at 7.5 µM). 300,000 compounds, 0.82% hits. AID 1813; in the data active means inhibition above about 60%;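 further: H4 neuroglioblastoma cells stably carrying SNCA 5'UTR luciferase fusion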
EBV LMP1 NFkB – Epstein-Barr LMP1 NF-kappaB reporter inhibition. AID 504558. LMP1-induced NF-kappaB luciferase reporter cells, luminescence. 350,000 compounds, 0.69% hits. inhibition, % at 12.5 µM; in the data active means inhibition above about 41%
FN deposit inh – fibronectin deposition inhibition | AH1F fibroblasts, Alexa488-fibronectin deposition fluorescence, overnight | inhibition, % at 12.6 µM | 350,000 compounds, 0.086% hits | AID 743247;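 active means mean inhibition across replicates of 30% or more, regardless of how many single replicates reach that level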
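Assay system: AH1F fibroblasts / Quantity: 10000 cells per well / Medium: DMEM plus 2% serum, read in PBS / Reagent: labelled fibronectin 24 nM / Dosing: single dose, pinned / Times: 1 h cell attachment, overnight exposure to compound and label / Signal: fluorescence, ex 485 nm, em 525 nm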
PAX8 inh HTS – lowers PAX8-driven luciferase in RMG-I cells | inhibition, % at 12.6 µM | AID 652154 | RMG-I TPO-luciferase reporter, SteadyGlo, 24 h | 360,000 compounds, 1.2% hits;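 active means mean replicate inhibition at least 60% with every replicate also reaching 60%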;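 further: luciferase light reporting Pax8 driven TPO promoter activity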
EWS-Fli block – inhibitors of EWS/Fli oncoprotein transcriptional activity. A673 NR0B1-luciferase reporter, viability-normalised. inhibition, % at 12.6 µM. 350,000 compounds, 0.67% hits;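 active means mean inhibition of at least 50% after viability correction, with every replicate also passing that limit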;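 further: firefly luciferase signal divided by Alamar Blue viability fluorescence both relative to DMSO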
Each line names hits and unclear results; the compound was inactive in the other large screens; ! = not active in a repeat. In the library only some 2.1% were active in any assay of this set; here they are far more common.

CC(C)(C)OC(=O)NCCCCCNC(=O)c1ncn(Cc2ccccc2)c1C(=O)NCCCCCNC(=O)OC(C)(C)C	PAX8 inh HTS 74.6 (no result: aSyn 5UTR inh)
C[C@H](CO)N1C[C@H](C)[C@@H](CN(C)S(=O)(=O)c2ccccc2)Oc2ccc(NS(C)(=O)=O)cc2CC1=O	none (no result: Shn3 inh set2, aSyn 5UTR inh, EBV LMP1 NFkB)
C[C@H](CO)N1C[C@H](C)[C@@H](CN(C)Cc2ccc(Oc3ccccc3)cc2)Oc2c(NC(=O)CCCCCC(=O)Nc3ccccc3N)cccc2C1=O	PAX8 inh HTS 63.4 (no result: Shn3 inh set2, aSyn 5UTR inh, EBV LMP1 NFkB, FN deposit inh)
O=S(=O)(Nc1nc2ccccc2nc1N1CCc2ccccc2C1)c1ccc(Br)cc1	none (no result: aSyn 5UTR inh, EWS-Fli block)
N#C[C@H]1[C@H](c2ccc(C#Cc3ccc(F)cc3)cc2)[C@H](CO)N1C(=O)Nc1ccc(F)cc1	none (no result: Shn3 inh set2, aSyn 5UTR inh, EBV LMP1 NFkB)
CCOc1ccc(NS(=O)(=O)c2ccc(C(=O)NCCN3CCOCC3)cc2)cc1	none
Cc1ccccc1NC(=O)CN1C(=O)S/C(=C\c2cccn2-c2cccc(C(=O)O)c2)C1=O	EBV LMP1 NFkB 74 (no result: FN deposit inh, PAX8 inh HTS, EWS-Fli block)
CCC(=O)NC(c1ccc(Cl)cc1Cl)c1ccc2cccnc2c1O (stereo unspecified)	Shn3 inh set2 inconclusive, aSyn 5UTR inh 75, EBV LMP1 NFkB 49, PAX8 inh HTS 66
COc1ccc(NC(=O)C2(C)Cc3c(-c4ccc5c(c4)OCO5)ccnc3O2)cc1 (stereo unspecified)	EWS-Fli block 53 (no result: aSyn 5UTR inh, EBV LMP1 NFkB)
CCSc1nnc(NC(=O)CCn2c(=O)oc3ccccc32)s1	EBV LMP1 NFkB 79
COc1ccccc1-c1cn(CC[C@H]2CC[C@H](NC(=O)C3CCCC3)[C@@H](CO)O2)nn1	none (no result: Shn3 inh set2, aSyn 5UTR inh, EBV LMP1 NFkB, EWS-Fli block)
Cc1cc(N2CCN(C)CC2)ccc1NC(=O)c1c2c(nc3ccccc13)CCN(Cc1ccccc1)C2	aSyn 5UTR inh 92, EBV LMP1 NFkB 77 (no result: FN deposit inh, PAX8 inh HTS, EWS-Fli block)
CO[C@H]1CN(C)C(=O)c2ccc(NC(=O)Nc3cccc(F)c3)cc2OC[C@H](C)N(C(=O)Nc2c(C)noc2C)C[C@@H]1C	none (no result: Shn3 inh set2, aSyn 5UTR inh, EBV LMP1 NFkB)
COc1ccc(CS(=O)(=O)/C(Cl)=C(/Cl)C(=O)Nc2ccc(OC)nc2)cc1	Shn3 inh set2 98, EBV LMP1 NFkB 91 (no result: FN deposit inh, PAX8 inh HTS, EWS-Fli block)
CC(=O)c1cccc(Nc2c3c(nc4ccccc24)CCC3)c1	aSyn 5UTR inh 75, EWS-Fli block 56
CCCCC(=O)NC(c1ccc(Cl)cc1Cl)c1ccc2cccnc2c1O (stereo unspecified)	Shn3 inh set2 93, aSyn 5UTR inh 92, EBV LMP1 NFkB 69, PAX8 inh HTS 66
Cc1noc(C)c1S(=O)(=O)Nc1ccc2c(c1)C(=O)N([C@H](C)CO)C[C@H](C)[C@H](CN(C)C(=O)CCCN(C)C)OCCCC[C@H](C)O2	none (no result: Shn3 inh set2, aSyn 5UTR inh, EBV LMP1 NFkB, FN deposit inh)
COCC(=O)Nc1ccc2c(c1)OC[C@H](C)N(Cc1ccccc1OC)C[C@H](C)[C@H](OC)CN(C)C2=O	none (no result: Shn3 inh set2, aSyn 5UTR inh, EBV LMP1 NFkB)
O=C(N/N=C/c1cccs1)c1cc(-c2ccncc2)nc2ccccc12	aSyn 5UTR inh 62 (no result: EWS-Fli block)
CC(=O)c1sc2c(c1OC(=O)c1ccc(Cl)cc1Cl)c(=O)n(-c1ccccc1)c(=S)n2-c1ccccc1	aSyn 5UTR inh 101
Cc1ccc(S(=O)(=O)Nc2ccc3c(c2)C(=O)N([C@@H](C)CO)C[C@@H](C)[C@@H](CN(C)C(=O)Nc2cccc4ccccc24)OCCCC[C@H](C)O3)cc1	none (no result: Shn3 inh set2, aSyn 5UTR inh, EBV LMP1 NFkB)
CN1C(=O)N(C)c2ccc(C=O)c3cccc1c23	EBV LMP1 NFkB 85.7
Cc1cccc(C)c1NC(=O)CN1C(=O)S/C(=C\c2cccn2-c2cccc(C(=O)O)c2)C1=O	none (no result: FN deposit inh, PAX8 inh HTS, EWS-Fli block)
NC(=O)CCCn1c(C(=O)c2cc(Cl)c(N)c(Cl)c2)c2ccc([N+](=O)[O-])cc2[n+]1[O-]	aSyn 5UTR inh 71.4
O=C(Nc1ccc(Br)c(C(F)(F)F)c1)c1ccc(C(F)(F)F)cc1	FN deposit inh 40 (no result: EBV LMP1 NFkB)
O=C(Oc1c(-c2ccccc2Cl)oc2ccccc2c1=O)c1ccc(Cl)cc1	PAX8 inh HTS 68
O=C(C[C@@H]1CC[C@H]2[C@@H](COC[C@@H](O)CN2Cc2ccc(Oc3ccccc3)cc2)O1)N1CCc2ccccc2C1	PAX8 inh HTS 80 (no result: Shn3 inh set2, aSyn 5UTR inh, EBV LMP1 NFkB, FN deposit inh)
